# Results as given in ChEMBL document CHEMBL3856229, “Hybrid Antibiotic Overcomes Resistance in P. aeruginosa by Enhancing Outer Membrane Penetration and Reducing Efflux” (J Med Chem, 2016).
# Tests used:
# Pseudomonas aeruginosa [1] = test: Induction of cytoplasmic membrane depolarization in Pseudomonas aeruginosa PAO1 by DiSC3(5) dye based fluorescence assay; format: functional
# Escherichia coli [2] = test: Antibacterial activity against fluoroquinolone resistant Escherichia coli isolate 87164 harboring beta-lactamase CTX-M-15/TEM-1; format: functional
# Staphylococcus aureus [3] = test: Antibacterial activity against Staphylococcus aureus ATCC 29213 after 24 hrs by microtitre broth dilution method; format: functional; conditions: ATCC 29213, 24 h
# [4] = Inhibition of Pseudomonas aeruginosa DNA gyrase A assessed as inhibition of DNA supercoiling using PBR322 DNA as substrate after 30 mins by SYBR Gold staining based agarose gel electrophoresis
# Pseudomonas aeruginosa [5] = test: Antibacterial activity against Pseudomonas aeruginosa PAO1 assessed as fractional inhibitory concentration index after 18 hrs in presence of vancomycin by checkerboard method; format: functional
# Outline: (§1)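 Checkerboard combinations of the hybrid with each partner antibiotic were tested against P. aeruginosa PAO1. Interaction is expressed as the fractional inhibitory concentration (FIC) index: ≤0.5 means synergy, 1–2 no interaction, ≥4 antagonism.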
# Pseudomonas aeruginosa [6] = test: Antibacterial activity against multidrug/extremely drug-resistant/colistin-susceptible Pseudomonas aeruginosa isolate 262-101856; format: functional
# Pseudomonas aeruginosa [7] = test: Antibacterial activity against Pseudomonas aeruginosa PAO1 assessed as fractional inhibitory concentration index after 18 hrs in presence of tobramycin by checkerboard method; format: functional; outline: as §1
# Pseudomonas aeruginosa [8] = test: Antimicrobial activity against Pseudomonas aeruginosa PAO200; format: functional
# Outline: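 MIC (µg/mL) determined in PAO200, a PAO1-derived MexAB-OprM deletion strain used to assess efflux effects.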
# Pseudomonas aeruginosa [9] = test: Antibacterial activity against multidrug-resistant/tobramycin-susceptible Pseudomonas aeruginosa isolate 86052; format: functional
# Pseudomonas aeruginosa [10] = test: Antibacterial activity against gentamicin-resistant Pseudomonas aeruginosa isolate CAN-ICU 62308 after 24 hrs by microtitre broth dilution method; format: functional; conditions: isolate CAN-ICU 62308, 24 h
# Pseudomonas aeruginosa [11] = test: Potentiation of ciprofloxacin induced antibacterial activity against pandrug-resistant Pseudomonas aeruginosa isolate 91433 assessed as ciprofloxacin MIC at <= […] ug/ml (reference value: 4 to 8 ug/ml); format: functional
# [12] = system: Staphylococcus epidermidis; test: Antibacterial activity against methicillin-susceptible Staphylococcus epidermidis isolate CANWARD-2008 81388 after 24 hrs by microtitre broth dilution method; format: functional; conditions: isolate CANWARD-2008 81388, 24 h
# Pseudomonas aeruginosa [13] = test: Antibacterial activity against pandrug-resistant Pseudomonas aeruginosa isolate 101243 in presence of <= 4 ug/ml of ciprofloxacin (reference value: 8 ug/ml); format: functional
# Pseudomonas aeruginosa [14] = test: Antibacterial activity against gentamicin/tobramycin-resistant Pseudomonas aeruginosa isolate CANWARD-2011 96846 after 24 hrs by microtitre broth dilution method; format: functional; conditions: isolate CANWARD-2011 96846, 24 h
# Escherichia coli [15] = test: Antibacterial activity against fluoroquinolone resistant Escherichia coli isolate 80083 harboring beta-lactamase CTX-M-15/OXA-1; format: functional
# Pseudomonas aeruginosa [16] = test: Antibacterial activity against Pseudomonas aeruginosa PAO1 assessed as fractional inhibitory concentration index after 18 hrs in presence of novobiocin by checkerboard method; format: functional; outline: as §1
# Acinetobacter baumannii = test: Antibacterial activity against fluoroquinolone resistant Acinetobacter baumannii isolate ABO28; format: functional
# Pseudomonas aeruginosa [17] = test: Potentiation of moxifloxacin induced antibacterial activity against multidrug/extremely drug-resistant Pseudomonas aeruginosa isolate PA262-101856 assessed as moxifloxacin MIC at <= […] ug/ml (reference value: […] to […] ug/ml); format: functional
# Escherichia coli [18] = test: Antibacterial activity against gentamicin/tobramycin/ciprofloxacin-resistant Escherichia coli isolate CANWARD-2011 97615 harboring AAC3-2A after 24 hrs by microtitre broth dilution method; format: functional; conditions: isolate CANWARD-2011 97615, 24 h
# Escherichia coli [19] = test: Antibacterial activity against fluoroquinolone resistant Escherichia coli isolate 90789 harboring beta-lactamase KPC-3/TEM-1; format: functional
# Staphylococcus aureus [20] = test: Antibacterial activity against methicillin-resistant Staphylococcus aureus ATCC 33592 after 24 hrs by microtitre broth dilution method; format: functional; conditions: ATCC 33592, 24 h
# Pseudomonas aeruginosa [21] = test: Antibacterial activity against pandrug-resistant Pseudomonas aeruginosa isolate 101243 in presence of <= 4 ug/ml of moxifloxacin (reference value: 8 ug/ml); format: functional
# [22] = system: Staphylococcus epidermidis; test: Antibacterial activity against methicillin-resistant Staphylococcus epidermidis isolate CAN-ICU 61589 after 24 hrs by microtitre broth dilution method; format: functional; conditions: isolate CAN-ICU 61589, 24 h
# Pseudomonas aeruginosa [23] = test: Antibacterial activity against multidrug-resistant/tobramycin-susceptible Pseudomonas aeruginosa isolate 86067; format: functional
# Pseudomonas aeruginosa [24] = test: Ratio of MIC for Pseudomonas aeruginosa PAO1 after 25 serial passages to MIC for Pseudomonas aeruginosa PAO1 prior to 25 serial passages; format: functional
# Outline: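 P. aeruginosa PAO1 exposed to sub-inhibitory (0.5 x MIC) drug over successive subcultures as a resistance-selection procedure. MIC compared after versus before passaging.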
# Enterococcus faecalis = test: Antibacterial activity against Enterococcus faecalis ATCC 29212 after 24 hrs by microtitre broth dilution method; format: functional; conditions: ATCC 29212, 24 h
# Pseudomonas aeruginosa [25] = test: Antibacterial activity against Pseudomonas aeruginosa PAO1 assessed as fractional inhibitory concentration index after 18 hrs in presence of colistin by checkerboard method; format: functional; outline: as §1
# [26] = Inhibition of circular DNA translation in Escherichia coli S30 extract after 60 mins by luciferase reporter gene assay
# Outline: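 Translation was run in an E. coli S30 extract with a luciferase read-out. Luminescence is expressed as a percentage of the no-antibiotic control, taken as 100%.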
# Pseudomonas aeruginosa [27] = test: Antibacterial activity against Pseudomonas aeruginosa PAO1 assessed as fractional inhibitory concentration index after 18 hrs in presence of ceftazidime by checkerboard method; format: functional; outline: as §1
# Pseudomonas aeruginosa [28] = test: Antibacterial activity against extremely drug-resistant Pseudomonas aeruginosa isolate 104354 infected in Galleria mellonella assessed as larvae survival at 50 mg/kg administered as single dose measured after 24 hrs (reference value: 27 %); format: functional; conditions: isolate 104354, 24 h
# Outline: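 Galleria mellonella larvae were infected with 10^6 CFU of XDR P. aeruginosa #104354, resistant to all antipseudomonal classes except colistin. A single injected drug dose was given 2 h post-infection: 50 mg/kg with survival read at 24 h, or 75 mg/kg with survival read at 96 h. Controls were infected untreated larvae and PBS-injected larvae. Two independent experiments of 15 larvae each (n = 30).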
# Pseudomonas aeruginosa [29] = test: Antibacterial activity against multidrug/extremely drug-resistant Pseudomonas aeruginosa isolate PA262-101856 in presence of <= 4 ug/ml of moxifloxacin (reference value: 4 ug/ml); format: functional
# Pseudomonas aeruginosa [30] = test: Antibacterial activity against multidrug/extremely drug-resistant/colistin-susceptible Pseudomonas aeruginosa isolate 260-97103; format: functional
# Pseudomonas aeruginosa [31] = test: Antibacterial activity against pandrug-resistant Pseudomonas aeruginosa isolate 101243; format: functional
# Pseudomonas aeruginosa [32] = test: Antibacterial activity against multidrug-resistant/tobramycin-susceptible Pseudomonas aeruginosa isolate 92014; format: functional
# Pseudomonas aeruginosa [33] = test: Antibacterial activity against multidrug/extremely drug-resistant Pseudomonas aeruginosa isolate PA259-96918 in presence of <= 4 ug/ml of ciprofloxacin (reference value: 2 ug/ml); format: functional
# Pseudomonas aeruginosa [34] = test: Potentiation of moxifloxacin induced antibacterial activity against multidrug/extremely drug-resistant Pseudomonas aeruginosa isolate PA259-96918 assessed as moxifloxacin MIC at <= […] ug/ml (reference value: […] ug/ml); format: functional
smiles,measurement,setting,value
COc1c(N2C[C@@H]3CCCN(CCCCCCCCCCCCO[C@@H]4[C@@H](O[C@H]5O[C@H](CO)[C@@H](O)[C@H](N)[C@H]5O)[C@H](N)C[C@H](N)[C@H]4O[C@H]4O[C@H](CN)[C@@H](O)C[C@H]4N)[C@@H]3C2)c(F)cc2c(=O)c(C(=O)O)cn(C3CC3)c12.Cl.Cl.Cl.Cl.Cl,Activity,Pseudomonas aeruginosa [1],Dose-dependent effect
same,MIC,Escherichia coli [2],≥ 64 µg/mL
same,MIC,Staphylococcus aureus [3],1 µg/mL
same,IC50,[4],54.7 µM
same,fractional inhibitory concentration index (FICI),Pseudomonas aeruginosa [5],0.26
same,MIC,Pseudomonas aeruginosa [6],4 µg/mL
same,fractional inhibitory concentration index (FICI),Pseudomonas aeruginosa [7],>2
same,MIC,Pseudomonas aeruginosa [8],4 µg/mL
same,MIC,Pseudomonas aeruginosa [9],2 µg/mL
same,MIC,Pseudomonas aeruginosa [10],8 µg/mL
same,MIC,Pseudomonas aeruginosa [11],0.25 µg/mL
same,MIC,[12],2 µg/mL
same,MIC,Pseudomonas aeruginosa [13],< 1 µg/mL
same,MIC,Pseudomonas aeruginosa [14],4 µg/mL
same,MIC,Escherichia coli [15],≥ 64 µg/mL
same,fractional inhibitory concentration index (FICI),Pseudomonas aeruginosa [16],0.12
same,MIC,Acinetobacter baumannii,8 to 64 µg/mL
same,MIC,Pseudomonas aeruginosa [17],2 µg/mL
same,MIC,Escherichia coli [18],128 µg/mL
same,MIC,Escherichia coli [19],≥ 64 µg/mL
same,MIC,Staphylococcus aureus [20],1 µg/mL
same,MIC,Pseudomonas aeruginosa [21],< 1 µg/mL
same,MIC,[22],16 µg/mL
same,MIC,Pseudomonas aeruginosa [23],4 µg/mL
same,Ratio,Pseudomonas aeruginosa [24],2
same,MIC,Enterococcus faecalis,4 µg/mL
same,fractional inhibitory concentration index (FICI),Pseudomonas aeruginosa [25],0.37
same,IC50,[26],4.7 µM
same,fractional inhibitory concentration index (FICI),Pseudomonas aeruginosa [27],0.37
same,survival at 50 mg/kg,Pseudomonas aeruginosa [28],100%
same,MIC,Pseudomonas aeruginosa [29],< 1 µg/mL
same,MIC,Pseudomonas aeruginosa [30],1 µg/mL
same,MIC,Pseudomonas aeruginosa [31],8 µg/mL
same,MIC,Pseudomonas aeruginosa [32],4 µg/mL
same,MIC,Pseudomonas aeruginosa [33],< 0.5 µg/mL
same,MIC,Pseudomonas aeruginosa [34],< 1 µg/mL
